Measured values published in ChEMBL document CHEMBL4190388, “Discovery and Optimization of Indolyl-Containing 4-Hydroxy-2-Pyridone Type II DNA Topoisomerase Inhibitors Active against Multidrug Resistant Gram-negative Bacteria” (J Med Chem, 2018).
Values after ≈ are worked out from the molar mass of the structure shown.

Columns and labels:
Acinetobacter baumannii [1] = assay: Antibacterial activity against wild type Acinetobacter baumannii by broth microdilution method; type: functional
Method in brief: (§1)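 MICs were determined by CLSI broth methods, except that organisms were grown in brain–heart–infusion medium. The panel comprised wild-type and resistant E. coli and A. baumannii strains, including 12 strains whose details are given by reference.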

Escherichia coli [2] = assay: Antibacterial activity against quinolone resistance Escherichia coli isolate ELZ4251 harboring gyrA/parC mutant by CLSI M100-S17 protocol based method; type: functional
Mus musculus [3] = assay: Volume of distribution at steady state in CD1 mouse plasma at 10 mg/kg, iv by LC-MS/MS analysis; type: ADME, organism-based; conditions: in vivo
Acinetobacter baumannii [4] = assay: Antibacterial activity against wild type Acinetobacter baumannii ATCC BAA-747 by CLSI M100-S17 protocol based method; type: functional
Acinetobacter baumannii [5] = assay: Antibacterial activity against carbapenem resistant Acinetobacter baumannii by broth microdilution method; type: functional; conditions: Acinetobacter baumannii; method in brief: as §1
Acinetobacter baumannii [6] = assay: Antibacterial activity against fluoroquinolone resistant Acinetobacter baumannii isolate MMX2240 by CLSI M100-S17 protocol based method; type: functional
Escherichia coli [7] = assay: Antibacterial activity against fluoroquinolone resistant Escherichia coli SKM18 by CLSI M100-S17 protocol based method; type: functional
Escherichia coli [8] = assay: Selectivity ratio of MIC for wild type Escherichia coli ATCC 25922 in presence of HSA to MIC for wild type Escherichia coli ATCC 25922; type: functional
Klebsiella pneumoniae = assay: Antibacterial activity against wild type Klebsiella pneumoniae ATCC 35657 by CLSI M100-S17 protocol based method; type: functional
Escherichia coli [9] = assay: Antibacterial activity against wild type Escherichia coli ATCC 25922 in presence of HSA by CLSI M100-S17 protocol based method; type: functional
Escherichia coli [10] = assay: Antibacterial activity against wild type Escherichia coli by broth microdilution method; type: functional; method in brief: as §1
Mus musculus [11] = assay: AUC (0 to 24 hrs) in CD1 mouse plasma at 10 mg/kg, iv by LC-MS/MS analysis; type: ADME, organism-based; parameters: time < 24 hr, dose 10 mg/kg, route intravenous; conditions: in vivo
Method in brief: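 CD-1 mice given a single 10 mg/kg iv dose (n = 3), in either 10% DMSO plus 1% Tween 80 in pH 8.0 phosphate buffer or 20% (2-hydroxypropyl)-β-cyclodextrin in pH 4.0 citrate buffer; plasma exposure measured.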

Escherichia coli [12] = assay: Antibacterial activity against beta-lactam resistant Escherichia coli by broth microdilution method; type: functional; conditions: Escherichia coli; for MIC: read-out: MIC; method in brief: as §1
Escherichia coli [13] = assay: Antibacterial activity against aminoglycoside resistant Escherichia coli by broth microdilution method; type: functional; conditions: Escherichia coli; for MIC: read-out: MIC; method in brief: as §1
Acinetobacter baumannii [14] = assay: Antibacterial activity against quinolone resistant Acinetobacter baumannii by broth microdilution method; type: functional; conditions: Acinetobacter baumannii; method in brief: as §1
[15] = Fraction unbound in mouse plasma at 1 uM by equilibrium dialysis method; type: ADME, cell-free
Escherichia coli [16] = assay: Antibacterial activity against multidrug resistant Escherichia coli by broth microdilution method; type: functional; conditions: Escherichia coli; for MIC: read-out: MIC; method in brief: as §1
Escherichia coli [17] = assay: Antibacterial activity against quinolone resistant Escherichia coli by broth microdilution method; type: functional; conditions: Escherichia coli; for MIC: read-out: MIC; method in brief: as §1
Mus musculus [18] = assay: Terminal half life in CD1 mouse plasma at 10 mg/kg, iv by LC-MS/MS analysis; type: ADME, organism-based; conditions: in vivo
Acinetobacter baumannii [19] = assay: Antibacterial activity against multidrug resistant Acinetobacter baumannii by broth microdilution method; type: functional; conditions: Acinetobacter baumannii; method in brief: as §1
[20] = Oral bioavailability in CD1 mouse plasma by LC-MS/MS analysis; type: ADME, organism-based
Escherichia coli [21] = assay: Antibacterial activity against wild type Escherichia coli ATCC 25922 by CLSI M100-S17 protocol based method; type: functional
Acinetobacter baumannii [22] = assay: Antibacterial activity against aminoglycoside resistant Acinetobacter baumannii by broth microdilution method; type: functional; conditions: Acinetobacter baumannii; method in brief: as §1
Acinetobacter baumannii [23] = assay: Antibacterial activity against beta-lactam resistant Acinetobacter baumannii by broth microdilution method; type: functional; conditions: Acinetobacter baumannii; method in brief: as §1
Escherichia coli [24] = assay: Antibacterial activity against Escherichia coli infected in cyclophosphamide treated neutropenic CD1 mouse septicemia model assessed as mouse survival at 20 mg/kg, iv dosed at 1 hr post infection followed by redosing at 5 hrs post infection measured at 96 hrs post infection relative to control; type: functional
Method in brief: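 Female CD-1 mice were made neutropenic with cyclophosphamide ip, 150 mg/kg on day −4 and 100 mg/kg on day −1. […] Compound was given iv in 3% DMSO/saline at 1 and 5 h postinfection, n = 6 per group. Percent survival was scored at 96 h postinfection.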

Row | SMILES | MIC50 (Acinetobacter baumannii [1]) [µg/mL] | MIC90 (Acinetobacter baumannii [1]) [µg/mL] | MIC (Escherichia coli [2]) [µg/mL] | Vdss (Mus musculus [3]) [L/kg] | MIC (Acinetobacter baumannii [4]) [µg/mL] | MIC50 (Acinetobacter baumannii [5]) [µg/mL] | MIC (Acinetobacter baumannii [6]) [µg/mL] | MIC (Escherichia coli [7]) [µg/mL] | Ratio (Escherichia coli [8]) | MIC (Klebsiella pneumoniae) [µg/mL] | MIC (Escherichia coli [9]) [µg/mL] | MIC50 (Escherichia coli [10]) [µg/mL] | MIC90 (Escherichia coli [10]) [µg/mL] | AUC (Mus musculus [11]) [ng·h/mL] | MIC50 (Escherichia coli [12]) [µg/mL] | MIC90 (Escherichia coli [12]) [µg/mL] | MIC (Escherichia coli [12]) [µg/mL] | MIC50 (Escherichia coli [13]) [µg/mL] | MIC90 (Escherichia coli [13]) [µg/mL] | MIC (Escherichia coli [13]) [µg/mL] | further results
1 | CN(C)Cc1cc2cc3c(cc2n1C)CCCc1c-3[nH]c(=O)c(C(=O)O)c1O | 2 (≈ 5.24 µM) | > 16 | 1.6 (≈ 4.19 µM) | 11 | 1.6 (≈ 4.19 µM) | 2 (≈ 5.24 µM) | 1.6 (≈ 4.19 µM) | 0.78 (≈ 2.04 µM) | 4 - 16 | 0.78 (≈ 2.04 µM) | 12.5 | 0.5 (≈ 1.31 µM) | 1 (≈ 2.62 µM) | 3520 | 0.5 (≈ 1.31 µM) | 1 (≈ 2.62 µM) | 0.25 to 2 (≈ 0.655 to 5.24 µM) | 0.5 (≈ 1.31 µM) | 1 (≈ 2.62 µM) | 0.25 to 2 (≈ 0.655 to 5.24 µM) | MIC (Acinetobacter baumannii [5]; read-out: MIC): 0.12 to 16 µg/mL (≈ 0.315 to 41.9 µM); MIC50 (Acinetobacter baumannii [14]): 2 µg/mL (≈ 5.24 µM); MIC (Acinetobacter baumannii [14]; read-out: MIC): 0.12 to 16 µg/mL (≈ 0.315 to 41.9 µM); Fu [15]: 0.1; MIC50 (Escherichia coli [16]): 0.5 µg/mL (≈ 1.31 µM); MIC90 (Escherichia coli [16]): 1 µg/mL (≈ 2.62 µM); MIC (Escherichia coli [16]): 0.25 to 2 µg/mL (≈ 0.655 to 5.24 µM); MIC50 (Escherichia coli [17]): 0.5 µg/mL (≈ 1.31 µM); MIC90 (Escherichia coli [17]): 1 µg/mL (≈ 2.62 µM); MIC (Escherichia coli [17]): 0.25 to 2 µg/mL (≈ 0.655 to 5.24 µM); beta t1/2 (Mus musculus [18]): 2.9 h; MIC50 (Acinetobacter baumannii [19]): 2 µg/mL (≈ 5.24 µM); MIC (Acinetobacter baumannii [19]; read-out: MIC): 0.12 to 16 µg/mL (≈ 0.315 to 41.9 µM); bioavailability [20]: 42%; MIC (Escherichia coli [21]): 0.78 µg/mL (≈ 2.04 µM); MIC50 (Acinetobacter baumannii [22]): 2 µg/mL (≈ 5.24 µM); MIC (Acinetobacter baumannii [22]; read-out: MIC): 0.12 to 16 µg/mL (≈ 0.315 to 41.9 µM); MIC50 (Acinetobacter baumannii [23]): 2 µg/mL (≈ 5.24 µM); MIC (Acinetobacter baumannii [23]; read-out: MIC): 0.12 to 16 µg/mL (≈ 0.315 to 41.9 µM)
2 | Cn1c(CNC2(C)CCC2)cc2cc3c(cc21)OCCc1c-3[nH]c(=O)c(C(=O)O)c1O | 1 (≈ 2.36 µM) | 8 (≈ 18.9 µM) | 0.78 (≈ 1.84 µM) | 13 | 0.5 (≈ 1.18 µM) | 1 (≈ 2.36 µM) | 0.5 (≈ 1.18 µM) | 0.5 (≈ 1.18 µM) | 2 - 4 | 1 (≈ 2.36 µM) | 3.9 | 0.5 (≈ 1.18 µM) | 1 (≈ 2.36 µM) | 4420 | 0.5 (≈ 1.18 µM) | 1 (≈ 2.36 µM) | 0.12 to 1 (≈ 0.283 to 2.36 µM) | 0.5 (≈ 1.18 µM) | 1 (≈ 2.36 µM) | 0.12 to 1 (≈ 0.283 to 2.36 µM) | MIC90 (Acinetobacter baumannii [5]): 8 µg/mL (≈ 18.9 µM); MIC50 (Acinetobacter baumannii [14]): 1 µg/mL (≈ 2.36 µM); MIC90 (Acinetobacter baumannii [14]): 8 µg/mL (≈ 18.9 µM); survival at 20 mg/kg (Escherichia coli [24]): 67%; Fu [15]: 0.15; MIC50 (Escherichia coli [16]): 0.5 µg/mL (≈ 1.18 µM); MIC90 (Escherichia coli [16]): 1 µg/mL (≈ 2.36 µM); MIC (Escherichia coli [16]): 0.12 to 1 µg/mL (≈ 0.283 to 2.36 µM); MIC50 (Escherichia coli [17]): 0.5 µg/mL (≈ 1.18 µM); MIC90 (Escherichia coli [17]): 1 µg/mL (≈ 2.36 µM); MIC (Escherichia coli [17]): 0.12 to 1 µg/mL (≈ 0.283 to 2.36 µM); beta t1/2 (Mus musculus [18]): 3.3 h; MIC50 (Acinetobacter baumannii [19]): 1 µg/mL (≈ 2.36 µM); MIC90 (Acinetobacter baumannii [19]): 8 µg/mL (≈ 18.9 µM); bioavailability [20]: 50%; MIC (Escherichia coli [21]): 1 µg/mL (≈ 2.36 µM); MIC50 (Acinetobacter baumannii [22]): 1 µg/mL (≈ 2.36 µM); MIC90 (Acinetobacter baumannii [22]): 8 µg/mL (≈ 18.9 µM); MIC50 (Acinetobacter baumannii [23]): 1 µg/mL (≈ 2.36 µM); MIC90 (Acinetobacter baumannii [23]): 8 µg/mL (≈ 18.9 µM)
